The nature of test [1]: Inhibition of Bacillus stearothermophilus alpha-glucosidase using 4-nitrophenyl alpha-D-glucopyranoside as substrate after 30 mins by spectrophotometric analysis. Details: species or system Geobacillus stearothermophilus. A digest of the protocol:
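Inhibitor in phosphate buffer pH 6.8 with 1 mM 4-nitrophenyl α-D-glucopyranoside was preincubated 5 min at 37 °C. Then 0.075 unit enzyme was added and the mix held 30 min at 37 °C. Stopped with 100 mM Na₂CO₃; liberated p-nitrophenol read at 400 nm. Inhibitor levels were 1, 3, 10, 15 and 25, each in triplicate. IC50 came from an activity% vs log[inhibitor] plot, with no-inhibitor control taken as 100%.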

Test [2] is described as follows: Inhibition of almond beta-glucosidase using 4-nitrophenyl beta-D-glucopyranoside as substrate after 30 mins by spectrophotometric analysis. Details: species or system Prunus dulcis. In a few lines:
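Reaction held 1 mM 4-nitrophenyl β-D-glucopyranoside in phosphate buffer pH 6.8 with inhibitor, preincubated at 37 °C for 5 min. Enzyme (EC 3.2.1.21, 0.075 unit) was then added, followed by 30 min at 37 °C. Na₂CO₃ (100 mM) stop, then absorbance at 400 nm. Inhibitor at 10, 20, 30, 50, 70, 80, 90 and 100, triplicates. Control without inhibitor set to 100%; IC50 from activity% vs log[inhibitor].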

IC50 data for five molecules are collected here from ChEMBL document CHEMBL2203193, “Synthesis of novel mono and bis-indole conduritol derivatives and their α/β-glycosidase inhibitory effects” (Bioorg Med Chem Lett, 2012).

SMILES strings stand for the structures.

Regarding `O[C@H]1[C@H](O)[C@@H](N2CCc3ccccc32)C=C[C@@H]1N1CCc2ccccc21`, the results for the IC50 in test [1] and in test [2] were 18.1 µM and 67.7 µM, respectively.

For `CC(=O)O[C@H]1[C@H](OC(C)=O)[C@@H](n2ccc3ccccc32)C=C[C@@H]1n1ccc2ccccc21`, the IC50 in test [1] amounted to 19.3 µM; in test [2] it was 52.8 µM.

Turning to `CC(=O)O[C@@H]1[C@@H](O)[C@H](OC(C)=O)C=C[C@H]1N1CCc2ccccc21`, the IC50 in test [1] is 12.4 µM; in test [2] it was 24.3 µM.

With `CC(=O)O[C@@H]1[C@@H](O)[C@H](OC(C)=O)C=C[C@H]1n1ccc2ccccc21`, the IC50 worked out at 11.6 µM in test [1] and 23.1 µM in test [2].

Take `C[C@H]1O[C@H](O[C@H]2[C@H](O)[C@@H](O)[C@@H](O[C@H]3[C@H](O)[C@@H](O)C(O)O[C@@H]3CO)O[C@@H]2CO)[C@H](O)[C@@H](O)[C@@H]1N[C@H]1C=C(CO)[C@@H](O)[C@H](O)[C@H]1O` (stereo not given in full) [ACARBOSE]: the IC50 in test [1] worked out at 9.24 µM; in test [2] it was 103 µM.
